Assay results taken from article PMC10498798 (Mycobiology, 2023).
≈ marks a conversion by molar mass, not a printed value. Entries after “also recorded” stand apart in the source; their conditions may differ. Like-named read-outs stand apart in the source and are kept apart here.

Legend:
[1] = system: MCF-7 (Human breast adenocarcinoma); assay: MTT cytotoxic assay, MCF-7; type: cell-based; details: for IC50: Homo sapiens, MCF7, 36 h, read-out: IC50 MCF-7
[2] = system: Vero cells (monkey kidney epithelial cells); assay: MTT cytotoxic assay, Vero cells; type: cell-based; details: for IC50 Vero: MTT; for IC50: Primates, Vero
RAW 264.7 macrophages = assay: MTT cell viability of RAW 264.7 macrophages; type: cell-based, murine
Procedure, shortened: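 RAW 264.7 cells were kept in DMEM with 10% FBS and penicillin/streptomycin at 37 °C, 5% CO2. Exponential-phase cells (5x10^4 per well) were exposed to serially diluted test compound (50-25-12.5-6.25 µg/mL) plus 1 µg/mL LPS for 36 h. MTT (0.5 mg/mL) was then added for 4 h at 37 °C. Formazan was dissolved in DMSO and read at 570 nm. Runs were in triplicate.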

[3] = target: T1, porcine pancreatic lipase (Type II) (Sus scrofa, UniProt P00591); assay: Lipase inhibitory assay; type: biochemical; details: for inhibition at 500 µg/mL / inhibition at 125 µg/mL / inhibition at 250 µg/mL: read-out: Enzyme inhibition (pancreatic lipase)
T1 sequence (P00591 1-450): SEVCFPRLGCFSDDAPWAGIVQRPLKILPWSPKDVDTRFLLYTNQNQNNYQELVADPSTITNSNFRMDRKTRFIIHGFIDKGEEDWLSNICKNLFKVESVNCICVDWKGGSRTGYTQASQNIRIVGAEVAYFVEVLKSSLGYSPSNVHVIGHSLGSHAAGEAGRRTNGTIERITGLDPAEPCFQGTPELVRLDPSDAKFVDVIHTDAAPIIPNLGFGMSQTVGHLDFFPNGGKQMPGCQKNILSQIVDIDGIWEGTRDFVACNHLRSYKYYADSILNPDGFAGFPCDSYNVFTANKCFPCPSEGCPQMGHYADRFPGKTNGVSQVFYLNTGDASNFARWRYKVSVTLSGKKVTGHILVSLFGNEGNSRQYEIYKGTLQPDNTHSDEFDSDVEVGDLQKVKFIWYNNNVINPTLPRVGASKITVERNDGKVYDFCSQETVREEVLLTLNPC
Procedure, shortened: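 Porcine pancreatic lipase (Type II, 0.1 mg) was mixed with 6.66 μM p-nitrophenyl palmitate in ethanol/acetonitrile (2:1, v/v) and test compound in 0.061 M Tris-HCl, pH 8.5. The mixture was incubated at 37 °C for 25 min, stopped with ethanol, and substrate hydrolysis read at 405 nm. Runs were in triplicate. IC50 was estimated from inhibition-versus-concentration plots.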

[4] = system: Hep-G2 (Human hepatocellular carcinoma); assay: MTT cytotoxic assay, Hep-G2; type: cell-based; details: for IC50: Homo sapiens, HepG2, 36 h, read-out: IC50 Hep-G2
[5] = system: NO production in LPS-stimulated RAW 264.7 macrophages; assay: Nitrite; type: cell-based, murine
Procedure, shortened: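 RAW 264.7 cells were seeded at 2x10^5 per well and grown to about 70% confluence, then serum-starved in 1% FBS medium. Test compound was given at non-cytotoxic concentrations for 24 h at 37 °C, then cells were stimulated with 1 µg/mL LPS for 24 h. Supernatant nitrite was measured with Griess reagent (30 °C, 20 min) at 550 nm against a sodium nitrite standard curve. Runs were in triplicate, and IC50 came from inhibition-concentration plots.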

[6] = system: A549 (Human lung carcinoma); assay: MTT cytotoxic assay, A549; type: cell-based; details: for IC50: Homo sapiens, A549, 36 h, read-out: IC50 A549
[7] = system: α-glucosidase from Saccharomyces cerevisiae; assay: Alpha-glucosidase inhibitory assay; type: biochemical; details: for α-glucosidase inhibition rate: concentration of 400 µg/mL; for IC50: read-out: IC50 α-glucosidase, µM equivalent, converted from µg/mL
[8] = 36 h, read-out: IC50 Vero, MTT, 36 h
[9] = Mus musculus, RAW264.7, read-out: NO inhibition
[10] = read-out: IC50 Vero, μM equivalent, converted from µg/mL

Row | SMILES | IC50 [1] [µg/mL] | IC50 Vero ([2]; 36 h) | IC50 [2, 8] [µg/mL] | Cell survival (RAW 264.7 macrophages; test concentration 1 µg/mL) [%] | Cell survival (RAW 264.7 macrophages; test concentration 5 µg/mL) [%] | Cell survival (RAW 264.7 macrophages; test concentration 25 µg/mL) [%] | Cell survival (RAW 264.7 macrophages; test concentration 50 µg/mL) [%] | inhibition at 500 µg/mL [3] [%] | IC50 [4] [µg/mL] | inhibition at 1 µg/mL [5, 9] [%] | inhibition at 5 µg/mL [5, 9] [%] | inhibition at 25 µg/mL [5, 9] [%] | IC50 [6] [µg/mL] | α-glucosidase inhibition rate [7] | IC50 [2, 10] [µM] | IC50 [3] [µM] | inhibition at 125 µg/mL [3] [%] | inhibition at 250 µg/mL [3] [%] | IC50 α-glucosidase [7] [µg/mL] | IC50 [7] [µM] | also measured
1 | CC(C)[C@@H](C)/C=C/[C@@H](C)[C@H]1CC[C@H]2C3=C[C@@H](O)[C@@]4(O)C[C@@H](O)CC[C@]4(C)[C@H]3CC[C@]12C [Compound (1), cerevisterol] | > 50 | did not show any cytotoxicity | > 50 | 98.05 ± 0.67 | 97.69 ± 1.20 | 96.78 ± 0.63 | 98.40 ± 1.73 | 0 | > 50 | 14.4 ± 1.5 | 30.9 ± 1.04 | 48.8 ± 1.43 | > 50 | 12.69 ± 1.06% |  |  |  |  |  |  | IC50 MCF-7 ([1]; MTT, 36 h): no significant effect; also recorded: did not show any cytotoxicity; IC50 Hep-G2 ([4]; MTT, 36 h): no significant effect; also recorded: did not show any cytotoxicity; inhibition at 50 µg/mL [5, 9]: 54.2 ± 1.27%; IC50 A549 ([6]; MTT, 36 h): no significant effect; also recorded: did not show any cytotoxicity
2 | Cc1c2ccncc2c(C)c2c1[nH]c1ccccc12 [Ellipticine, reference compound] | 2.69 (≈ 10.9 µM) |  | 8.61 |  |  |  |  |  | 1.26 (≈ 5.12 µM) |  |  |  | 1.38 (≈ 5.6 µM) |  |  |  |  |  |  |  | 
3 | COc1cc(O)cc(O)c1C(=O)/C=C/c1ccccc1 [Cardamonin, reference compound] |  |  |  |  |  |  |  |  |  |  |  |  |  |  |  |  |  |  |  |  | Cell survival (RAW 264.7 macrophages; test concentration 0.81 µg/mL (3 µM)): 71.80 ± 0.51%; NO half-maximal inhibitory concentration (IC50) ([5]; LPS-stimulated RAW 264.7): 0.62 µg/mL; NO inhibition ([5]; test concentration 0.81 µg/mL (3 µM), LPS 1 µg/mL): 86.93 ± 0.96%
4 | CC(C)[C@@H](C)/C=C/[C@@H](C)[C@H]1CCC2=C3C=C[C@@]4(O)C[C@@H](O)CC[C@]4(C)[C@H]3CC[C@@]21C [Compound (3), (3β,5α,22E)-ergosta-6,8(14),22-triene-3,5-diol] | 16.5 (≈ 39.9 µM) | 18.40 µg/mL (≈ 44.6 µM) | 10.4 | 93.19 ± 0.49 | 93.86 ± 1.33 | 82.31 ± 0.78 | 1.70 ± 0.27 | 23.8 ± 2.31 | 2.89 (≈ 7 µM) | 32.8 ± 0.73 | 55.2 ± 1.2 | 71.4 ± 1.38 | 18.5 (≈ 44.9 µM) | greater than 50% | 24.2 | > 1210 | 1.29 ± 1.11 | 12.1 ± 0.95 | 25.81 (≈ 62.5 µM) | 60 | 
5 | CC(C)[C@@H](C)/C=C/[C@@H](C)[C@H]1CC[C@@H]2[C@]1(C)CC[C@H]1[C@]23C=C[C@]2(C[C@@H](O)CC[C@]12C)OO3 [Compound (2), ergosterol peroxide] | 27.1 (≈ 63.2 µM) | 14.93 µg/mL (≈ 34.8 µM) |  | 98.08 ± 1.26 | 83.99 ± 1.05 | 60.87 ± 2.21 | 2.18 ± 0.68 | 25.9 ± 1.24 | 16.2 (≈ 37.8 µM) | 28 ± 0.84 | 56.7 ± 1.29 | 81.4 ± 1.35 | 22.5 (≈ 52.4 µM) | greater than 50% | 11.5 | > 1170 | 2.54 ± 1.6 | 11.7 ± 2.13 | 21.89 (≈ 51.1 µM) | 51.1 | 
